Laboratory results as given in ChEMBL document CHEMBL1154716, “Synthesis of some new S-triazine based chalcones and their derivatives as potent antimicrobial agents” (2010).
≈ marks a conversion by molar mass, not a printed value. Calls of active or inactive are those of the source. The calls are words filed in the database; no cut-off is given here.

Key:
Micrococcus flavus [1] = test: Antimicrobial activity against Micrococcus flavus at 1 umol/spot after 18 hrs by TLC-bioautographic method; assay type: functional
Method in brief: (§1)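 TLC bioautography. Samples are spotted on silica gel TLC plates, then sprayed with bacteria (1.0 × 10^5 cfu/ml) in tryptic soy broth. Plates are incubated 18 h at 37 C and sprayed with 3% aqueous p-iodonitrotetrazolium violet. After a further 3 h, growth is stopped with 70% EtOH. White zones on a pink background are scored as inhibition-zone diameter with standard errors.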

Micrococcus flavus [2] = test: Antimicrobial activity against Micrococcus flavus at 1 umol/disk after 24 hrs by disk diffusion assay; assay type: functional
Method in brief: (§2)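 Disc diffusion on 4 mm filter discs. Bacteria are grown overnight in LB at 28 C, then adjusted in saline to 1.0 × 10^5 cfu/ml. The suspension is mixed into top agar over peptone agar plates. Plates are incubated 24 h at 28 C, and growth-inhibition zone diameter is measured. Streptomycin and ampicillin controls are applied from a 1 mg/ml stock. Tests are done in duplicate.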

Pseudomonas aeruginosa [3] = test: Antimicrobial activity against Pseudomonas aeruginosa at 1 umol/spot after 18 hrs by TLC-bioautographic method; assay type: functional; method in brief: as §1
Enterobacter cloacae [4] = test: Antimicrobial activity against Enterobacter cloacae at 1 umol/disk after 24 hrs by disk diffusion assay; assay type: functional; method in brief: as §2
Bacillus cereus [5] = test: Antimicrobial activity against Bacillus cereus at 10 ug/disk after 24 hrs by disk diffusion assay; assay type: functional; method in brief: as §2
Bacillus cereus [6] = test: Antimicrobial activity against Bacillus cereus at 1 umol/spot after 18 hrs by TLC-bioautographic method; assay type: functional; method in brief: as §1
Listeria monocytogenes [7] = test: Antimicrobial activity against Listeria monocytogenes at 1 umol/disk after 24 hrs by disk diffusion assay; assay type: functional; method in brief: as §2
Escherichia coli [8] = test: Antimicrobial activity against Escherichia coli at 1 umol/spot after 18 hrs by TLC-bioautographic method; assay type: functional; method in brief: as §1
Pseudomonas aeruginosa [9] = test: Antimicrobial activity against Pseudomonas aeruginosa at 1 umol/disk after 24 hrs by disk diffusion assay; assay type: functional; method in brief: as §2
Staphylococcus aureus [10] = test: Antimicrobial activity against Staphylococcus aureus at 1 umol/disk after 24 hrs by disk diffusion assay; assay type: functional; method in brief: as §2
Micrococcus flavus [11] = test: Antimicrobial activity against Micrococcus flavus after 24 hrs by microdilution technique; assay type: functional
Method in brief: (§3)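 Broth microdilution in LB medium. Inoculum is 1.0 × 10^4 cfu per well, from a saline-adjusted suspension of 1.0 × 10^5 cfu/ml. Compounds are dissolved in DMSO. Incubated 24 h at 28 C. MIC is the lowest concentration with no visible growth under a binocular microscope. MBC is read by subculture into fresh broth for 72 h, with no growth taken as 99.5% kill. OD is read at 655 nm.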

Salmonella typhimurium [12] = test: Antimicrobial activity against Salmonella Typhimurium at 1 umol/disk after 24 hrs by disk diffusion assay; assay type: functional, organism-based; conditions: Salmonella enterica subsp. enterica serovar Typhimurium; method in brief: as §2
Escherichia coli [13] = test: Antimicrobial activity against Escherichia coli at 10 ug/disk after 24 hrs by disk diffusion assay; assay type: functional; method in brief: as §2
Salmonella typhimurium [14] = test: Antimicrobial activity against Salmonella Typhimurium after 24 hrs by microdilution technique; assay type: functional, Salmonella enterica subsp. enterica serovar Typhimurium; conditions: Salmonella enterica; method in brief: as §3
Enterobacter cloacae [15] = test: Antimicrobial activity against Enterobacter cloacae at 1 umol/spot after 18 hrs by TLC-bioautographic method; assay type: functional; method in brief: as §1
Staphylococcus aureus [16] = test: Antimicrobial activity against Staphylococcus aureus at 10 ug/disk after 24 hrs by disk diffusion assay; assay type: functional; method in brief: as §2
Salmonella typhimurium [17] = test: Antimicrobial activity against Salmonella Typhimurium at 10 ug/disk after 24 hrs by disk diffusion assay; assay type: functional, organism-based; conditions: Salmonella enterica subsp. enterica serovar Typhimurium; method in brief: as §2
Staphylococcus aureus [18] = test: Antimicrobial activity against Staphylococcus aureus after 24 hrs by microdilution technique; assay type: functional; method in brief: as §3
Escherichia coli [19] = test: Antimicrobial activity against Escherichia coli after 24 hrs by microdilution technique; assay type: functional; method in brief: as §3
Listeria monocytogenes [20] = test: Antimicrobial activity against Listeria monocytogenes at 1 umol/spot after 18 hrs by TLC-bioautographic method; assay type: functional; method in brief: as §1
Bacillus cereus [21] = test: Antimicrobial activity against Bacillus cereus at 1 umol/disk after 24 hrs by disk diffusion assay; assay type: functional; method in brief: as §2
Listeria monocytogenes [22] = test: Antimicrobial activity against Listeria monocytogenes at 10 ug/disk after 24 hrs by disk diffusion assay; assay type: functional; method in brief: as §2
Enterobacter cloacae [23] = test: Antimicrobial activity against Enterobacter cloacae at 10 ug/disk after 24 hrs by disk diffusion assay; assay type: functional; method in brief: as §2
Enterobacter cloacae [24] = test: Antimicrobial activity against Enterobacter cloacae after 24 hrs by microdilution technique; assay type: functional; method in brief: as §3
Salmonella typhimurium [25] = test: Antimicrobial activity against Salmonella Typhimurium at 1 umol/spot after 18 hrs by TLC-bioautographic method; assay type: functional, Salmonella enterica subsp. enterica serovar Typhimurium; method in brief: as §1
Bacillus cereus [26] = test: Antimicrobial activity against Bacillus cereus after 24 hrs by microdilution technique; assay type: functional; method in brief: as §3
Staphylococcus aureus [27] = test: Antimicrobial activity against Staphylococcus aureus at 1 umol/spot after 18 hrs by TLC-bioautographic method; assay type: functional; method in brief: as §1
Escherichia coli [28] = test: Antimicrobial activity against Escherichia coli at 1 umol/disk after 24 hrs by disk diffusion assay; assay type: functional; method in brief: as §2
Pseudomonas aeruginosa [29] = test: Antimicrobial activity against Pseudomonas aeruginosa at 10 ug/disk after 24 hrs by disk diffusion assay; assay type: functional; method in brief: as §2
Micrococcus flavus [30] = test: Antimicrobial activity against Micrococcus flavus at 10 ug/disk after 24 hrs by disk diffusion assay; assay type: functional; method in brief: as §2
Pseudomonas aeruginosa [31] = test: Antimicrobial activity against Pseudomonas aeruginosa after 24 hrs by microdilution technique; assay type: functional; method in brief: as §3
Listeria monocytogenes [32] = test: Antimicrobial activity against Listeria monocytogenes after 24 hrs by microdilution technique; assay type: functional; method in brief: as §3

MIC (Micrococcus flavus [11])	MIC (Salmonella typhimurium [14])	Compound	inhibition zone (IZ) (Micrococcus flavus [1])	inhibition zone (IZ) (Micrococcus flavus [2])	inhibition zone (IZ) (Pseudomonas aeruginosa [3])	inhibition zone (IZ) (Enterobacter cloacae [4])	inhibition zone (IZ) (Bacillus cereus [5])	inhibition zone (IZ) (Bacillus cereus [6])	inhibition zone (IZ) (Listeria monocytogenes [7])	inhibition zone (IZ) (Escherichia coli [8])	inhibition zone (IZ) (Pseudomonas aeruginosa [9])	inhibition zone (IZ) (Staphylococcus aureus [10])	MBC (Micrococcus flavus [11])	inhibition zone (IZ) (Salmonella typhimurium [12])	inhibition zone (IZ) (Escherichia coli [13])	MBC (Salmonella typhimurium [14])	inhibition zone (IZ) (Enterobacter cloacae [15])	inhibition zone (IZ) (Staphylococcus aureus [16])	inhibition zone (IZ) (Salmonella typhimurium [17])	MBC (Staphylococcus aureus [18])	further results
189 µM (≈ 100 µg/mL)	189 µM (≈ 100 µg/mL)	Nc1nc(-c2ccc(Nc3nc(Nc4ccccc4)nc(Nc4ccccc4)n3)cc2)cc(-c2cccs2)n1	0.08 millimeter	0.04 millimeter	inactive	inactive	inactive	0.09 millimeter	inactive	inactive	inactive	inactive	378 µM (≈ 200 µg/mL)	inactive	inactive	378 µM (≈ 200 µg/mL)	0.08 millimeter	inactive	inactive	378 µM (≈ 200 µg/mL)	MIC (Staphylococcus aureus [18]): 189 µM (≈ 100 µg/mL); MBC (Escherichia coli [19]): 378 µM (≈ 200 µg/mL); MIC (Escherichia coli [19]): 189 µM (≈ 100 µg/mL); inhibition zone (IZ) (Listeria monocytogenes [20]): 0.08 millimeter; inhibition zone (IZ) (Bacillus cereus [21]): inactive; inhibition zone (IZ) (Listeria monocytogenes [22]): inactive; inhibition zone (IZ) (Enterobacter cloacae [23]): inactive; MBC (Enterobacter cloacae [24]): 378 µM (≈ 200 µg/mL); MIC (Enterobacter cloacae [24]): 189 µM (≈ 100 µg/mL); inhibition zone (IZ) (Salmonella typhimurium [25]): 0.09 millimeter; MBC (Bacillus cereus [26]): 378 µM (≈ 200 µg/mL); MIC (Bacillus cereus [26]): 189 µM (≈ 100 µg/mL); inhibition zone (IZ) (Staphylococcus aureus [27]): 0.03 millimeter; inhibition zone (IZ) (Escherichia coli [28]): inactive; inhibition zone (IZ) (Pseudomonas aeruginosa [29]): inactive; zone of inhibition at 10 µg/disc (Micrococcus flavus [30]; read-out: IZ): 6 mm; MBC (Pseudomonas aeruginosa [31]): 756 µM (≈ 400 µg/mL); MIC (Pseudomonas aeruginosa [31]): 756 µM (≈ 400 µg/mL); MBC (Listeria monocytogenes [32]): 756 µM (≈ 400 µg/mL); MIC (Listeria monocytogenes [32]): 756 µM (≈ 400 µg/mL)
188 µM (≈ 103 µg/mL)	376 µM (≈ 206 µg/mL)	CC(=O)N1N=C(c2ccc(Nc3nc(Nc4ccccc4)nc(Nc4ccccc4)n3)cc2)CC1c1cccs1 (stereo not given)	inactive	inactive	inactive	inactive	inactive	0.08 millimeter	inactive	inactive	inactive	inactive	376 µM (≈ 206 µg/mL)	inactive	inactive	732 µM (≈ 400 µg/mL)	0.1 millimeter	inactive	inactive	732 µM (≈ 400 µg/mL)	MIC (Staphylococcus aureus [18]): 376 µM (≈ 206 µg/mL); MBC (Escherichia coli [19]): 376 µM (≈ 206 µg/mL); MIC (Escherichia coli [19]): 188 µM (≈ 103 µg/mL); inhibition zone (IZ) (Listeria monocytogenes [20]): 0.08 millimeter; inhibition zone (IZ) (Bacillus cereus [21]): inactive; inhibition zone (IZ) (Listeria monocytogenes [22]): inactive; inhibition zone (IZ) (Enterobacter cloacae [23]): inactive; MBC (Enterobacter cloacae [24]): 732 µM (≈ 400 µg/mL); MIC (Enterobacter cloacae [24]): 732 µM (≈ 400 µg/mL); inhibition zone (IZ) (Salmonella typhimurium [25]; Salmonella enterica subsp. enterica serovar Typhimurium): inactive; MBC (Bacillus cereus [26]): 376 µM (≈ 206 µg/mL); MIC (Bacillus cereus [26]): 188 µM (≈ 103 µg/mL); inhibition zone (IZ) (Staphylococcus aureus [27]): inactive; inhibition zone (IZ) (Escherichia coli [28]): inactive; inhibition zone (IZ) (Pseudomonas aeruginosa [29]): inactive; inhibition zone (IZ) (Micrococcus flavus [30]): inactive; MBC (Pseudomonas aeruginosa [31]): 732 µM (≈ 400 µg/mL); MIC (Pseudomonas aeruginosa [31]): 376 µM (≈ 206 µg/mL); MBC (Listeria monocytogenes [32]): 732 µM (≈ 400 µg/mL); MIC (Listeria monocytogenes [32]): 732 µM (≈ 400 µg/mL)
